Data taken from ChEMBL document CHEMBL4651341, “The discovery of a novel series of compounds with single-dose efficacy against juvenile and adult Schistosoma species” (PLoS Negl Trop Dis, 2021).
In brackets after ≈: the same amount, converted by molar mass.

Legend:
Schistosoma mansoni [1] = test: Concentration required to kill 50% of 42 day old worms 5 days after drug treatment.; type: functional, organism-based; details: Puerto Rican, 120 h
How it was run: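 Adult S. mansoni were perfused from CD1 mice 6 weeks post-infection and washed. They were cultured 3 pairs per well in 1 mL DMEM with 2 mM glutamine, penicillin/streptomycin and 10% FCS […] at 37 °C, 5% CO2. Viability of individual worms was scored on day 5 (120 h).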

Schistosoma mansoni [2] = test: Concentration required to kill 50% of 21 day old worms 5 days after drug treatment.; type: functional, organism-based; details: Puerto Rican, 120 h
How it was run: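 Juvenile S. mansoni (Puerto Rican strain) were perfused from CD1 mice 3 weeks post-infection and washed. They were cultured 6–8 per well in 200 µL DMEM with 2 mM glutamine, penicillin/streptomycin and 10% FCS at 37 °C, 5% CO2. Viability of individual worms was scored on day 5 after dosing (120 h).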

[3] = Concentration required to kill 50% MRC-5 cells as detected by Alamar blue staining; type: toxicity, cell-based, MRC5; details: homo sapiens, read-out: TC50 (the source's name)
[4] = Mean oral bioavailability in Swiss albino male mice at […] per compound (administered in a mixture of 5 compounds to 3 mice) assessed by LCMS/MS.; also: dose 2.5 mg/kg; type: ADME, organism-based; details: male, Swiss albino, mouse, in vivo, read-out: Bioavailability
[5] = Mean AUC inf in Swiss albino male mice at 1 mg/kg per compound (administered iv in a mixture of 5 compounds to 3 mice) assessed by LCMS/MS.; type: ADME, organism-based; details: male, Swiss albino, mouse, in vivo
How it was run: (§1)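 Male Swiss albino mice (~30 g), 3 per experiment, mostly dosed as mixtures of 5 compounds iv via the lateral tail vein. Vehicle: 10% DMSO/90% 50 mM Na2HPO4 with 0.5% Tween-80. Blood sampled at 5, 15, 30 min and 1, 2, 4, 8, 24 h. Plasma stored at −20 °C and quantified by LC-MS after acetonitrile precipitation.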

[6] = Mean observed clearance in Swiss albino male mice at 1 mg/kg per compound (administered iv in a mixture of 5 compounds to 3 mice) assessed by LCMS/MS.; type: ADME, organism-based; details: male, Swiss albino, mouse, in vivo, read-out: Clearance (converted); how it was run: as §1
[7] = Mean volume of distribution at steady state in Swiss albino male mice at 1 mg/kg per compound (administered iv in a mixture of 5 compounds to 3 mice) assessed by LCMS/MS.; type: ADME, organism-based; details: mouse, in vivo, read-out: Volume
How it was run: (§2)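 Male Swiss albino mice (~30 g), 3 per experiment, mostly dosed as mixtures of 5 compounds iv via the lateral tail vein. Vehicle: 10% DMSO/90% 50 mM Na2HPO4 with 0.5% Tween-80. Plasma stored at −20 °C and quantified by LC-MS after acetonitrile precipitation.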

[8] = Mean half-life in Swiss albino male mice at 1 mg/kg per compound (administered iv in a mixture of 5 compounds to 3 mice) assessed by LCMS/MS.; type: ADME, organism-based; details: mouse, in vivo; how it was run: as §2
[9] = Mean plasma concentration at 24h in Swiss albino male mice at […] per compound (administered orally in a mixture of 5 compounds to 3 mice) assessed by LCMS/MS.; type: ADME, organism-based; details: mouse, po
[10] = Mean plasma concentration at 4h in Swiss albino male mice at […] per compound (administered orally in a mixture of 5 compounds to 3 mice) assessed by LCMS/MS.; type: ADME, organism-based; details: mouse, po
[11] = Mean time to peak plasma concentration in Swiss albino male mice at […] per compound (administered orally in a mixture of 5 compounds to 3 mice) assessed by LCMS/MS.; type: ADME, organism-based; details: mouse, po
[12] = Percentage of parent compound remaining after incubation for 90 minutes with cyropreserved mouse hepatocytes at a concentration of 1uM compound and […], determined by LCMS; type: ADME, tissue-based, Hepatocyte; details: cryopreserved mouse hepatocytes, read-out: Stability
How it was run: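 Compound was incubated at 1 µM final (2 µM working solution mixed 1:1 with hepatocyte suspension) in supplemented KHB pH 7.4. Conditions: 37 °C, 5% CO2, gentle mixing, duplicates. Reaction quenched with ice-cold acetonitrile containing standard; analysed by LC-MS/MS. % remaining = AUC at t / AUC at T0.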

[13] = Solubility at 25 degC of compound (diluted from DMSO) in PBS at pH 7.4 determined after 24h (1h sonication, 22h shaking, 1h sonication) by LCMS/MS; type: physicochemical
[14] = Concentration required to kill 50% HepG2 cells as detected by MTT staining; type: toxicity, cell-based; details: homo sapiens, read-out: TC50 (the source's name)

Row | SMILES | EC50 (Schistosoma mansoni [1]) [µM] | EC50 (Schistosoma mansoni [2]) [µM] | CC50 [3] [µM] | bioavailability [4] [%] | AUC(0-inf) [5] [ng·h/mL] | clearance [6] [mL/min/kg] | Vd [7] [L/kg] | half-life [8] [min] | concentration at 24 h [9] [ng/mL] | concentration at 4 h [10] [ng/mL] | Tmax [11] [min] | remaining at 1.5 h, 1 µM [12] [%] | solubility kinetic at 24 h [13] [µM] | CC50 [14] [µM]
1 | COc1ccc(-c2cnc3cnc(-c4ccc(N5CCN(C)CC5)nc4)cn23)cc1 | > 25 | 15 | 20.9 | – | – | – | – | – | – | – | – | – | – | –
2 | CC(C)Oc1cccc(-c2cn3c(-c4cnn(Cc5ccccc5)c4)cnc3cn2)c1 | > 25 | > 25 | 39.4 | – | – | – | – | – | – | – | – | – | – | –
3 | CC(C)Oc1cccc(-c2cn3c(-c4ccc5[nH]ncc5c4)cnc3cn2)c1 | 7.19 | 7.5 | 22.2 | – | – | – | – | – | – | – | – | – | – | –
4 | CC1(c2nc3cnc(-c4ccc(F)c(C(F)(F)F)c4)cn3c2-c2c(F)cc(O)cc2F)CC1 | 0.0563 | 0.0796 | – | 55.6 | 528 | 15.9 | 9.19 | 509 | 7.01 | 76 | 15 | 41.7 | 32.8 (≈ 15.2 µg/mL) | 7.9
5 | CCc1nc2cnc(-c3ccc(F)c(C(F)(F)F)c3)cn2c1-c1c(F)cc(O)cc1F | 0.0528 | 0.0514 | – | 47.7 | 464 | 18 | 8.79 | 600 | 12.3 | 50.3 | 15 | 36 | 1.5 (≈ 0.656 µg/mL) | 8.3
6 | Fc1ccc(-c2cn3c(-c4ccc5[nH]ncc5c4F)c(C(F)(F)F)nc3cn2)cc1CC(F)(F)F | 0.0119 | 0.0104 | – | 52.5 | 328 | 25.5 | 3.28 | 165 | 0.971 | 57.2 | 30 | 55.8 | 0.0917 (≈ 0.0456 µg/mL) | 5.3
7 | Fc1ccc(-c2cn3c(-c4ccc5[nH]ncc5c4F)c(C(F)(F)F)nc3cn2)cc1OC(F)(F)F | 0.0169 | 0.0208 | – | 81 | 2700 | 3.23 | 5.89 | 1330 | 165 | 358 | 60 | 94.2 | 0.785 (≈ 0.392 µg/mL) | 12.2
8 | COc1ccc(-c2cnc3cnc(-c4cccc(OC)c4)cn23)cc1 | 6.75 | 12.6 | > 49.9 | – | – | – | – | – | – | – | – | – | – | –
9 | CC(C)Oc1cccc(-c2ccc3nnc(-c4ccc(O)cc4)n3c2)c1 | – | > 25 | > 50 | – | – | – | – | – | – | – | – | – | – | –
10 | Oc1cc(F)c(-c2c(C3CCC3)nc3cnc(-c4ccc(F)c(C(F)(F)F)c4)cn23)c(F)c1 | 0.0586 | 0.0729 | – | 48.6 | 1060 | 7.9 | 4.74 | 550 | 21.7 | 161 | 20 | 48.2 | 51.6 (≈ 23.9 µg/mL) | 5.7
11 | Cc1nc2cnc(-c3ccc(F)c(C(F)(F)F)c3)cn2c1-c1c(F)cc(OP(=O)(O)O)cc1F | – | 0.103 | – | 39.3 | 111 | 75.3 | 7.18 | 139 | 0.1 | 15.6 | 15 | 40.8 | 136 (≈ 68.4 µg/mL) | 6.8
12 | CC(C)c1nc2cnc(-c3ccc(F)c(C(F)(F)F)c3)nc2n1-c1c(F)cc(O)cc1F | 0.0714 | 0.128 | – | 45 | 360 | 23.3 | 7.39 | 425 | 5.17 | 52.6 | 15 | 12.5 | 1.26 (≈ 0.57 µg/mL) | 4.8
13 | CC(C)Oc1cccc(-c2cn3c(-c4ccnc(C(F)(F)F)c4)cnc3cn2)c1 | > 25 | > 25 | > 49.2 | – | – | – | – | – | – | – | – | – | – | –
14 | CC(C)c1cccc(-c2ccc3nnc(-c4cccc(NS(C)(=O)=O)c4)n3c2)c1 | – | 24.6 | > 50 | – | – | – | – | – | – | – | – | – | – | –
15 | CC(C)c1nc2cnc(-c3cccc(S(F)(F)(F)(F)F)c3)cn2c1-c1c(F)cc(O)cc1F | 0.0238 | < 0.012 | – | 18.4 | 231 | 36.2 | 2.64 | 106 | 0.1 | 16.6 | 15 | 31.1 | 6.63 (≈ 3.26 µg/mL) | 6.6
16 | COc1ccc(-c2nnc3ccc(-c4cccc(C(C)C)c4)cn23)cn1 | – | 24.2 | 45.8 | – | – | – | – | – | – | – | – | – | – | –
17 | CCc1nn2cnc(-c3ccc(F)c(C(F)(F)F)c3)cc2c1-c1c(F)cc(O)cc1F | 0.0109 | 0.0323 | – | 21.1 | 144 | 58.5 | 4.06 | 74.4 | 0.01 | 9.68 | 20 | 50.7 | 1.21 (≈ 0.529 µg/mL) | 9.8
18 | CC(C)c1nc2cnc(-c3ccc(F)c(C(F)(F)F)c3)cn2c1-c1c(F)cc(OP(=O)(O)O)cc1F | 0.0272 | 0.025 | – | 21.4 | 54.7 | 153 | 3.62 | 25 | 0.1 | 4.01 | 15 | 0.9 | 179 (≈ 95.1 µg/mL) | 6.5
19 | COc1ccc(-c2nnc3ccc(-c4cccc5c4OCC5)cn23)cc1OC | – | 24.8 | 27.6 | – | – | – | – | – | – | – | – | – | – | –
